Results: ChEMBL document CHEMBL2157978, “Design, synthesis, and biological evaluation of nonsteroidal cycloalkane[d]isoxazole-containing androgen receptor modulators” (J Med Chem, 2012)
Calls of active or inactive are those of the source. The rule behind the calls is not given here.

What was measured:
[1] = target: Luciferin 4-monooxygenase (Photinus pyralis) (UniProt P08659); assay: Inhibition of Photinus pyralis recombinant luciferase at 10 uM incubated for 20 mins
Outline: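 Purified firefly luciferase diluted to 0.1 μg/mL in 1x Reporter Lysis Buffer, with compound added from ethanol stocks (10⁻³–10⁻⁷ mol/L dilutions) in triplicate. Incubated 20 min at rt, then luciferase substrate added and luminescence read. Blank (lysis buffer) and ethanol-vehicle controls were included.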

[2] = target: T1, Androgen receptor (Homo sapiens) (UniProt P10275); assay: Agonist activity at wild type human androgen receptor expressed in COS-1 cells co-transfected with pSG5 assessed as effect on testosterone induced luciferase activity at 10 uM after 18 hrs relative untreated control; type: functional, cell-based
T1 sequence (whole entry): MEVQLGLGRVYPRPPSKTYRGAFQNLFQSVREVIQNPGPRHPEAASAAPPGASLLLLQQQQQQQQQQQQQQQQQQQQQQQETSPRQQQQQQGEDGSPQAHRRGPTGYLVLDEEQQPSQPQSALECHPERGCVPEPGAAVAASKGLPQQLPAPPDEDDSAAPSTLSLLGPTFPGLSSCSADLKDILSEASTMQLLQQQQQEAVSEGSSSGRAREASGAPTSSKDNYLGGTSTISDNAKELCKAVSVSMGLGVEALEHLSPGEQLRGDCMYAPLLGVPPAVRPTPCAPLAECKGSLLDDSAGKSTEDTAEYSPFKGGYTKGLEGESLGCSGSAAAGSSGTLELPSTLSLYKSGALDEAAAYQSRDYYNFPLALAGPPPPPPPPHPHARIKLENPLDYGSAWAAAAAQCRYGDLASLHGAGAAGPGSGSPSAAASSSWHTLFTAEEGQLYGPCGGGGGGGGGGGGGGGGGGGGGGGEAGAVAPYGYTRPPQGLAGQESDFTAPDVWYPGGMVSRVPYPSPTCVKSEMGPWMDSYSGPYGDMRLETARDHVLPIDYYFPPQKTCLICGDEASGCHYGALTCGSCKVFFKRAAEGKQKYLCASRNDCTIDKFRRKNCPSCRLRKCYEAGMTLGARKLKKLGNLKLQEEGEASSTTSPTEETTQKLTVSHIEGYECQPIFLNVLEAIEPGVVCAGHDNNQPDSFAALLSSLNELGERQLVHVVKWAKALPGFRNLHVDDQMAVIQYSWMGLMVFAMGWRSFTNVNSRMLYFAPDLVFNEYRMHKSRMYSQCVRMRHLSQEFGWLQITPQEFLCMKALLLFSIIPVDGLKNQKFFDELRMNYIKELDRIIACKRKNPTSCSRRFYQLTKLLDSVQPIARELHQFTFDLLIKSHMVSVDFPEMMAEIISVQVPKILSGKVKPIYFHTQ

Androgen receptor = target: T2, Androgen receptor (Homo sapiens, UniProt P10275); assay: Displacement of [3H]R1881 from wild type human androgen receptor expressed in COS-1 cells co-transfected with pSG5 after 2 hrs by scintillation assay
T2 sequence (P10275 whole entry): T1 sequence (whole entry)

Chain of Luciferin 4-monooxygenase (Photinus pyralis) (P08659 whole entry): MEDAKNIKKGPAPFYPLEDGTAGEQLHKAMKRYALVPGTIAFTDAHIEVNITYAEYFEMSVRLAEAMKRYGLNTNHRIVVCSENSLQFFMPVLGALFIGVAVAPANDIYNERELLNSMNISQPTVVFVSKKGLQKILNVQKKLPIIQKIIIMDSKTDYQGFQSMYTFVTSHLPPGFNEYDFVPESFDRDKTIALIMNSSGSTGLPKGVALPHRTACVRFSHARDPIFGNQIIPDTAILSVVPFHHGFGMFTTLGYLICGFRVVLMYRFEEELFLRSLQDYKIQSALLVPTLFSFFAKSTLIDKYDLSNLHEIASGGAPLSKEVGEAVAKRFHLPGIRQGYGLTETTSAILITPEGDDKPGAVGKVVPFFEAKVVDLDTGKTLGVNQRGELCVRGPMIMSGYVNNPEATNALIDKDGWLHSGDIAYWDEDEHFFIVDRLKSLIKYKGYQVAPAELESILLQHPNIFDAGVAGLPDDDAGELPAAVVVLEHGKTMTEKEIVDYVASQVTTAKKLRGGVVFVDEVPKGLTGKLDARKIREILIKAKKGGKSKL

Row | Compound | inhibition [1] | Activity [2] | IC50 (Androgen receptor) [nM]
1 | N#Cc1ccc(C2=NOC3CCCCCCC23)c(C(F)(F)F)c1 (stereo unspecified) [listing 1 of 2 here] | inactive | inactive | –
2 | N#Cc1ccc(C2=NOC3CCCCCC23)cc1C(F)(F)F (racemic) | inactive | inactive | 43.7
3 | O=[N+]([O-])c1ccc(C2=NO[C@@H]3CCC[C@H]23)cc1C(F)(F)F | inactive | inactive | 302
4 | COc1ccc(C2=NOC3CCCCC23)cc1 (cis isomer) | inactive | inactive | –
5 | O=[N+]([O-])c1ccc(C2=NO[C@H]3CCCC[C@@H]23)c(C(F)(F)F)c1 | inactive | inactive | 263
6 | N#Cc1ccc(C2=NO[C@@H]3CCC[C@H]23)cc1C(F)(F)F | inactive | inactive | 224
7 | O=[N+]([O-])c1ccc(C2=NOC3CCCC23)c(C(F)(F)F)c1 (racemic) | inactive | inactive | 269
8 | O=[N+]([O-])c1ccc(C2=NOC3CCCCCCC23)c(C(F)(F)F)c1 (cis isomer) [listing 1 of 2 here] | – | – | 741
9 | COc1cccc(C2=NOC3CCCCC23)c1 (stereo unspecified) | inactive | inactive | –
10 | Fc1ccc(C2=NOC3CCCC23)c(C(F)(F)F)c1 (cis isomer; 5g) [listing 1 of 2 here] | – | – | 1350
11 | N#Cc1ccc(C2=NOC3CCCCC23)c(C(F)(F)F)c1 (stereo unspecified) [listing 1 of 2 here] | inactive | inactive | –
12 | O=[N+]([O-])c1ccc(C2=NOC3CCCCCCC23)cc1C(F)(F)F (racemic) | inactive | inactive | 708
13 | Fc1ccc(C2=NOC3CCCC23)c(C(F)(F)F)c1 (cis isomer; 5g) [listing 2 of 2 here] | inactive | inactive | –
14 | c1ccc(C2=NOC3CCCCC23)cc1 (cis isomer) | inactive | inactive | –
15 | N#Cc1ccc(C2=NOC3CCCCCCC23)cc1C(F)(F)F (racemic) | inactive | inactive | 295
16 | N#Cc1ccc(C2=NOC3CCCCCC23)c(C(F)(F)F)c1 (cis isomer) [listing 1 of 2 here] | inactive | inactive | –

Row | Compound | inhibition [1] | Activity [2] | IC50 (Androgen receptor) [nM]
17 | c1ccc2c(C3=NOC4CCCCC34)cccc2c1 (cis isomer) | inactive | inactive | –
18 | N#Cc1ccc(C2=NOC3CCCCCCC23)c(C(F)(F)F)c1 (cis isomer) [listing 1 of 2 here] | inactive | inactive | –
19 | N#Cc1ccc(C2=NOC3CCCCCC23)c(C(F)(F)F)c1 (cis isomer) [listing 2 of 2 here] | – | – | 1000
20 | N#Cc1ccc(C2=NOC3CCCCCCC23)c(C(F)(F)F)c1 (stereo unspecified) [listing 2 of 2 here] | – | – | 2000
21 | Fc1cccc(C2=NOC3CCCCC23)c1 (racemic) | inactive | inactive | –
22 | O=[N+]([O-])c1ccc(C2=NOC3CCCCCCC23)c(C(F)(F)F)c1 (stereo unspecified) [listing 1 of 2 here] | inactive | inactive | –
23 | N#Cc1ccc(C2=NOC3CCCCC23)c(C(F)(F)F)c1 (cis isomer) [listing 2 of 2 here] | – | – | 1780
24 | N#Cc1cccc(C2=NOC3CCCCC23)c1C(F)(F)F (stereo unspecified) [listing 1 of 2 here] | inactive | inactive | –
25 | Fc1ccc(C2=NOC3CCCCCCC23)cc1C(F)(F)F (cis isomer; 8f) [listing 2 of 2 here] | inactive | inactive | –
26 | Fc1ccc(C2=NOC3CCCCC23)cc1 (cis isomer) | inactive | inactive | –
27 | O=[N+]([O-])c1ccc(C2=NOC3CCCCC23)cc1 (racemic) | inactive | inactive | –
28 | Fc1ccc(C2=NOC3CCCCCCC23)c(C(F)(F)F)c1 (cis isomer; 8g) | inactive | inactive | –
29 | N#Cc1ccc(C2=NOC3CCCCCC23)c(C(F)(F)F)c1 (stereo unspecified) [listing 1 of 2 here] | inactive | inactive | –
30 | O=[N+]([O-])c1ccc(C2=NOC3CCCCCCC23)c(C(F)(F)F)c1 (cis isomer) [listing 2 of 2 here] | inactive | inactive | –
31 | N#Cc1ccc(C2=NOC3CCCCCC23)c(C(F)(F)F)c1 (stereo unspecified) [listing 2 of 2 here] | – | – | 1150
32 | O=[N+]([O-])c1ccc(C2=NOC3CCCCCCC23)c(C(F)(F)F)c1 (stereo unspecified) [listing 2 of 2 here] | – | – | 776

Continued, values first:

Row | inhibition [1] | Activity [2] | IC50 (Androgen receptor) [nM] | Compound
33 | inactive | inactive | – | Clc1ccc(C2=NOC3CCCCC23)cc1 (stereo unspecified)
34 | inactive | inactive | 11000 | Fc1ccc(C2=NOC3CCCCCC23)cc1C(F)(F)F (racemic)
35 | inactive | inactive | – | Clc1cccc(C2=NOC3CCCCC23)c1 (cis isomer; 6n)
36 | – | – | 79.4 | N#Cc1cccc(C2=NOC3CCCCC23)c1C(F)(F)F (cis isomer) [listing 1 of 2 here]
37 | inactive | inactive | – | Clc1ccc(C2=NOC3CCCCC23)cc1 (cis isomer)
38 | inactive | inactive | – | Fc1ccc(C2=NOC3CCCCCCC23)c(C(F)(F)F)c1 (cis isomer; cis) [listing 1 of 2 here]
39 | – | – | 1550 | Fc1ccc(C2=NOC3CCCC23)c(C(F)(F)F)c1 (cis isomer; cis) [listing 1 of 2 here]
40 | inactive | inactive | – | c1ccc(C2=NOC3CCCCC23)cc1 (stereo unspecified)
41 | inactive | inactive | – | COc1ccccc1C1=NOC2CCCCC12 (racemic)
42 | inactive | inactive | 389 | O=[N+]([O-])c1ccc(C2=NO[C@H]3CCCCC[C@@H]23)c(C(F)(F)F)c1
43 | inactive | inactive | 1100 | Fc1ccc(C2=NOC3CCCCC23)cc1C(F)(F)F (racemic)
44 | inactive | inactive | 129 | O=[N+]([O-])c1ccc(C2=NO[C@@H]3CCCC[C@H]23)c(C(F)(F)F)c1
45 | inactive | inactive | – | c1ccc2c(C3=NOC4CCCCC34)cccc2c1 (stereo unspecified)
46 | inactive | inactive | – | N#Cc1ccc(C2=NOC3CCCCC23)c(C(F)(F)F)c1 (cis isomer) [listing 1 of 2 here]
47 | inactive | inactive | – | COc1ccc(C2=NOC3CCCCC23)cc1 (stereo unspecified)
48 | inactive | inactive | – | N#Cc1cccc(C2=NOC3CCCCC23)c1C(F)(F)F (cis isomer) [listing 2 of 2 here]
49 | – | – | 13200 | Fc1ccc(C2=NOC3CCCCCCC23)c(C(F)(F)F)c1 (cis isomer; cis) [listing 2 of 2 here]

Row | inhibition [1] | Activity [2] | IC50 (Androgen receptor) [nM] | Compound
50 | inactive | inactive | – | N#Cc1ccc(C2=NOC3CCCCC23)cc1 (stereo unspecified)
51 | inactive | inactive | – | Fc1ccc(C2=NOC3CCCCCCC23)cc1C(F)(F)F (cis isomer; cis) [listing 1 of 2 here]
52 | inactive | inactive | – | Clc1ccccc1C1=NOC2CCCCC12 (cis isomer)
53 | inactive | inactive | – | Fc1ccc(C2=NOC3CCCCC23)c(C(F)(F)F)c1 (stereo unspecified) [listing 1 of 2 here]
54 | – | – | 5890 | Fc1ccc(C2=NOC3CCCCCCC23)cc1C(F)(F)F (cis isomer; 8f) [listing 1 of 2 here]
55 | inactive | inactive | – | Fc1ccc(C2=NOC3CCCCC23)cc1 (stereo unspecified)
56 | – | – | 977 | Fc1ccc(C2=NOC3CCCCC23)c(C(F)(F)F)c1 (stereo unspecified) [listing 2 of 2 here]
57 | inactive | inactive | – | Fc1ccccc1C1=NOC2CCCCC12 (stereo unspecified)
58 | – | – | 1150 | Fc1ccc(C2=NOC3CCCCC23)c(C(F)(F)F)c1 (cis isomer) [listing 1 of 2 here]
59 | – | – | 2820 | Fc1ccc(C2=NOC3CCCCCCC23)cc1C(F)(F)F (cis isomer; cis) [listing 2 of 2 here]
60 | – | – | 1150 | N#Cc1ccc(C2=NOC3CCCCC23)c(C(F)(F)F)c1 (stereo unspecified) [listing 2 of 2 here]
61 | – | – | 64.6 | N#Cc1cccc(C2=NOC3CCCCC23)c1C(F)(F)F (stereo unspecified) [listing 2 of 2 here]
62 | inactive | inactive | – | Fc1ccc(C2=NOC3CCCC23)c(C(F)(F)F)c1 (cis isomer; cis) [listing 2 of 2 here]
63 | inactive | inactive | – | Clc1ccccc1C1=NOC2CCCCC12 (stereo unspecified)
64 | – | – | 646 | N#Cc1ccc(C2=NOC3CCCCCCC23)c(C(F)(F)F)c1 (cis isomer) [listing 2 of 2 here]
65 | inactive | inactive | – | Fc1ccc(C2=NOC3CCCCC23)c(C(F)(F)F)c1 (cis isomer) [listing 2 of 2 here]
66 | inactive | inactive | – | Clc1cccc(C2=NOC3CCCCC23)c1 (cis isomer; cis)
